Key:
Dopamine 2 (D2) = Dopamine 2 (D2) (Homo sapiens, UniProt P14416); assay: NIMH-PDSP radioligand binding, D2
Sigma1 = Sigma1 (Rattus norvegicus, UniProt Q9R0C9); assay: NIMH-PDSP radioligand binding, Sigma-1
MES-induced seizures = assay: Maximal electroshock; assay type: in vivo, mice; settings: for MES (30) N/F, animals active over tested: 30 mg/kg i.p.; for MES (100) N/F, animals active over tested: 100 mg/kg i.p.
Outline: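 Mice received test compound i.p. at 30, 100 or 300 mg/kg in 0.01 ml/g and were tested at various intervals after dosing. Corneal electrodes primed with 0.5% tetracaine HCl electrolyte delivered 60 Hz alternating current, 50 mA, for 0.2 s. An animal counted as protected when the hindlimb tonic extensor component was abolished. Results are scored as animals protected over tested.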

[1] = tested on: PCP site of the NMDA receptor complex; assay: [3H]; assay type: binding, rat; settings: for % inhibition of 1 nM [3H] (+)-MK-801: compound at 10 μM (10,000 nM); for IC50: rat forebrain homogenate, 1 nM (+)-[3H]MK-801; for Ki: read-out: NMDA affinity Ki, calculated by Cheng and Prusoff equation
Outline: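 Washed rat forebrain homogenate (30 ug/mL protein) in 10 mM HEPES, pH 7.4, with 1 nM (+)-[3H]MK-801, 100 uM glutamate, 30 uM glycine and varied competitor concentrations. Nonspecific binding was set with 30 uM (+)-MK-801. Incubation ran 2 h at room temperature, then vacuum filtration onto GF/B filters, three buffer washes and scintillation counting.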

[2] = target: κ- opioid receptors (KOR) (Rattus norvegicus, UniProt P34975); assay: NIMH-PDSP radioligand binding, KOR
Chain of κ- opioid receptors (KOR) (P34975 whole entry): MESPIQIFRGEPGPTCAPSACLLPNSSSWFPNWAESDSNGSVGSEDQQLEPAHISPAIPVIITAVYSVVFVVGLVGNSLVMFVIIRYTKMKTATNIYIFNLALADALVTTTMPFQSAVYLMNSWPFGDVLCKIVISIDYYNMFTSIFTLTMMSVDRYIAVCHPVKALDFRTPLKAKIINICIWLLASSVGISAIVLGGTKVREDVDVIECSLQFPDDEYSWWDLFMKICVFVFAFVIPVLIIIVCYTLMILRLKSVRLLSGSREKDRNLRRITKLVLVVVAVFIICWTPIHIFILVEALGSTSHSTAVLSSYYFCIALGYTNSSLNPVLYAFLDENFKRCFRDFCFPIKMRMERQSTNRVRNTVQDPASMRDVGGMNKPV

Sigma2 = target: T1, Sigma2 (Rattus norvegicus, UniProt Q5U3Y7); assay: NIMH-PDSP radioligand binding, Sigma-2
T1 sequence (Q5U3Y7 1-176): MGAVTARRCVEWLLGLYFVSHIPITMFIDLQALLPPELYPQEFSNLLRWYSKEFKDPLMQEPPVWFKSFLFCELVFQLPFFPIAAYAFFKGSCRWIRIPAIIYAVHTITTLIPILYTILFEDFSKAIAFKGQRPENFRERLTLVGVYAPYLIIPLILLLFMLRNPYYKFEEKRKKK

[3] = target: Norepinephrine Transporter (NET) (Homo sapiens, UniProt P23975); assay: NIMH-PDSP radioligand binding, NET
Chain of Norepinephrine Transporter (NET) (P23975 whole entry): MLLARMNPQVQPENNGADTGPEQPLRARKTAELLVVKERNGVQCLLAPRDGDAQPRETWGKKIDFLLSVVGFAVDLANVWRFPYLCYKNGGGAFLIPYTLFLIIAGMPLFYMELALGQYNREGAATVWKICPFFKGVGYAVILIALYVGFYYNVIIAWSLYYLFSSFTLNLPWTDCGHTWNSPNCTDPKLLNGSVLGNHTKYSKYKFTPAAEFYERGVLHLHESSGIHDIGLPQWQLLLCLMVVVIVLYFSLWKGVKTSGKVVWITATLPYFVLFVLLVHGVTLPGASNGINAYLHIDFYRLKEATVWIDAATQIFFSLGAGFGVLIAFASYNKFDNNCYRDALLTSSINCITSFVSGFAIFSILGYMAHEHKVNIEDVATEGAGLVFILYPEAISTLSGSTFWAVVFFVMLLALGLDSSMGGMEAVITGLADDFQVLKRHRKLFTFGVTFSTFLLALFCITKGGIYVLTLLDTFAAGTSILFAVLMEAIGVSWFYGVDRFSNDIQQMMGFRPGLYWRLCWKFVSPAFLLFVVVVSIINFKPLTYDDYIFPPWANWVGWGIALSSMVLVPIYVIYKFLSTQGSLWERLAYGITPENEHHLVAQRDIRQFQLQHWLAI

[4] = target: μ- opioid receptors (MOR) (Homo sapiens, UniProt P35372); assay: NIMH-PDSP radioligand binding, MOR
Chain of μ- opioid receptors (MOR) (P35372 whole entry): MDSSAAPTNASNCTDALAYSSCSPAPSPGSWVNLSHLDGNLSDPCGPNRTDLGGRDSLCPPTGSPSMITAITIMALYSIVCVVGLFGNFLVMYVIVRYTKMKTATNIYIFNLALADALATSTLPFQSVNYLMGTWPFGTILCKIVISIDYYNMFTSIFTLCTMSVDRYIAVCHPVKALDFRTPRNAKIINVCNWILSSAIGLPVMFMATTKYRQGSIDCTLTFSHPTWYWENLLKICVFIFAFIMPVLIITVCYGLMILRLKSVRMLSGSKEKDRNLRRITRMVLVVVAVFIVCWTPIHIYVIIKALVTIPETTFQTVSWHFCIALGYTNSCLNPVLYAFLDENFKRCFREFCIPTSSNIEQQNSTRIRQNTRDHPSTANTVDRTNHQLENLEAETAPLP

Dopamine 1 (D1) = Dopamine 1 (D1) (Homo sapiens, UniProt P21728); assay: NIMH-PDSP radioligand binding, D1
Chain of Dopamine 1 (D1) (P21728 whole entry): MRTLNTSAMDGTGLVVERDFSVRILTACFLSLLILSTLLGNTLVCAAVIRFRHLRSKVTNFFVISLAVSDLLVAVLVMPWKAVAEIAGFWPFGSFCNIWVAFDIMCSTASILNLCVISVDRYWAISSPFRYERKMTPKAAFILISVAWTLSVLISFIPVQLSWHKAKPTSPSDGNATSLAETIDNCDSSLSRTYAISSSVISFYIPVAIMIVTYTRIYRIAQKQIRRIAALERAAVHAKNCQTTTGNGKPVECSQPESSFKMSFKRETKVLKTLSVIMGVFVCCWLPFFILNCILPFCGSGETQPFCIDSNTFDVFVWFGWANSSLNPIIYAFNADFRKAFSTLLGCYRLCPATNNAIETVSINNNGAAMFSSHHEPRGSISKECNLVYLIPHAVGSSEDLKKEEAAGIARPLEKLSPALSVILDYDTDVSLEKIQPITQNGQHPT

[5] = tested on: Metrazol-induced clonic seizures; assay: Subcutaneous Metrazol seizure threshold test; assay type: in vivo, mice; settings: for scMET (30) N/F, animals active over tested: 30 mg/kg; for scMET (100) N/F, animals active over tested: 100 mg/kg
mice = assay: Acute toxicity, minimal motor impairment; assay type: in vivo; settings: for TOX (30) N/F, animals toxic over tested / TOX (100) N/F, animals toxic over tested / TOX (300) N/F, animals toxic over tested: rotorod; for TOX (30) N/F, animals toxic over tested: 30 mg/kg
[6] = target: Dopamine Transporter (DAT) (Homo sapiens, UniProt Q01959); assay: NIMH-PDSP radioligand binding, DAT
Chain of Dopamine Transporter (DAT) (Q01959 whole entry): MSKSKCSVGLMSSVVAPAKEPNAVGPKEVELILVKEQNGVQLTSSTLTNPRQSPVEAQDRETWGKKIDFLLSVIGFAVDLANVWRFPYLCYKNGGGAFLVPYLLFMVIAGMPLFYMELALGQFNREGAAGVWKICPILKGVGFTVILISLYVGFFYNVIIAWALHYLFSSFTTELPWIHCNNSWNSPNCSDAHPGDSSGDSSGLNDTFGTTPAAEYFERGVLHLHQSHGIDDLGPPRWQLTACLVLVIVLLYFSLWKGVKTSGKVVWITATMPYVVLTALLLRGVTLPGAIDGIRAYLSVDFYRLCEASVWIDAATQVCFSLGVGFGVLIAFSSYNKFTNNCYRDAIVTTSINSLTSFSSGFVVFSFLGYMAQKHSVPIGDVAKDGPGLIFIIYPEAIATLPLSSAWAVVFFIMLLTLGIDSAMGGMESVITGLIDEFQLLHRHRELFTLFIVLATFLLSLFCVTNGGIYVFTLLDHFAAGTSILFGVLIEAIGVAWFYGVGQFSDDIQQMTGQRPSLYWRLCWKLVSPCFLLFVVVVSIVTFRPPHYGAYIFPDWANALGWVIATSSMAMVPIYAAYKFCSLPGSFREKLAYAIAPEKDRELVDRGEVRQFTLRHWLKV

Serotonin 2A (5-HT2A) = Serotonin 2A (5-HT2A) (Homo sapiens, UniProt P28223); assay: NIMH-PDSP radioligand binding, 5-HT2A
Chain of Serotonin 2A (5-HT2A) (P28223 whole entry): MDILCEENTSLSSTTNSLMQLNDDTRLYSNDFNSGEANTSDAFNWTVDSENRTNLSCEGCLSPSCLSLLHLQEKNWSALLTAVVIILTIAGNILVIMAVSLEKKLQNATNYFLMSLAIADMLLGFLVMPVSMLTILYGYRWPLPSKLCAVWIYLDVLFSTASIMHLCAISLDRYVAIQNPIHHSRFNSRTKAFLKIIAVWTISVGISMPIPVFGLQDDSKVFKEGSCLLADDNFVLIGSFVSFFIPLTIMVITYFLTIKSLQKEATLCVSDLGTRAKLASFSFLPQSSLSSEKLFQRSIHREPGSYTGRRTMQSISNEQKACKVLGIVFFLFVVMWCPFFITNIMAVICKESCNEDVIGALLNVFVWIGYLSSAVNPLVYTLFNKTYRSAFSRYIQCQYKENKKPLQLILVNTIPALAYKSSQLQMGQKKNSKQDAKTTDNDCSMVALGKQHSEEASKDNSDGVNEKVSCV

[7] = target: Serotonin Transporter (SERT) (Homo sapiens, UniProt P31645); assay: NIMH-PDSP radioligand binding, SERT
Chain of Serotonin Transporter (SERT) (P31645 whole entry): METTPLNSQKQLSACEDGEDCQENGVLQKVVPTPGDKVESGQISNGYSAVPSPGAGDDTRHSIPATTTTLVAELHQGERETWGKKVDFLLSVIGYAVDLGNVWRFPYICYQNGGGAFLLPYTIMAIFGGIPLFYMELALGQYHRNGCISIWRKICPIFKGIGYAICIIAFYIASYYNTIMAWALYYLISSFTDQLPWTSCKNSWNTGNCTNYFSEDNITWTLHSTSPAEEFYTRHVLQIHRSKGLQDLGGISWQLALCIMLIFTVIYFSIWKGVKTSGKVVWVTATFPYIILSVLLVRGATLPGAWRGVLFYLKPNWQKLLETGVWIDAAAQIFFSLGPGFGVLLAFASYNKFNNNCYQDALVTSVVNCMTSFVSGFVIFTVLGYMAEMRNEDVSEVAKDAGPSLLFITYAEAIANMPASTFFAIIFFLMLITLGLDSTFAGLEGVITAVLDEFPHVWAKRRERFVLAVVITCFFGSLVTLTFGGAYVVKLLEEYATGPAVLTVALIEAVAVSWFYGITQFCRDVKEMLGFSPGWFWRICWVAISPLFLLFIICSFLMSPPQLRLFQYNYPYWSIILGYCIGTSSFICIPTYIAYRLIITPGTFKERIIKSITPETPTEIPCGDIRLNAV

Chain of Dopamine 2 (D2) (P14416 whole entry): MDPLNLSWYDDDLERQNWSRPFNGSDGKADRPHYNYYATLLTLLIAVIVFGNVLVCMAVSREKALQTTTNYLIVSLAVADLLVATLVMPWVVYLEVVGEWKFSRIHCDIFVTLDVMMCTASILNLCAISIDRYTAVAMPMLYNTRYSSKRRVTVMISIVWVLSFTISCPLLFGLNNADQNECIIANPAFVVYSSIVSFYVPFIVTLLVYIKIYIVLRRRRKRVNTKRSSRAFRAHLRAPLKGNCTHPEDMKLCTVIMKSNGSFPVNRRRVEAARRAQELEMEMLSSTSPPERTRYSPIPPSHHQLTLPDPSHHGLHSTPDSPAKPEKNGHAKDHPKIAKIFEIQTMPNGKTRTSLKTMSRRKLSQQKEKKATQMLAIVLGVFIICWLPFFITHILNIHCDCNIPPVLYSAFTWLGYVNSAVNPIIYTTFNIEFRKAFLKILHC
Chain of Sigma1 (Q9R0C9 whole entry): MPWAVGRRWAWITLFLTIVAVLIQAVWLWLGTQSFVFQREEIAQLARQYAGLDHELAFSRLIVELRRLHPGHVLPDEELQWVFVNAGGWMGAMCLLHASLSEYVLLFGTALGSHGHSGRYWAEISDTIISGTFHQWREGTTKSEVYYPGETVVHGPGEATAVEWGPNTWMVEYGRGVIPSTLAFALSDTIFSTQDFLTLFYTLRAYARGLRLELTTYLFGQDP

SMILES	Ki (Dopamine 2 (D2))	Ki (Sigma1)	MES (30) N/F, animals active over tested (MES-induced seizures; 0.5 h)	MES (30) N/F, animals active over tested (MES-induced seizures; 4.0 h)	MES (100) N/F, animals active over tested (MES-induced seizures; 4.0 h)	Ki [2]	Ki (Sigma2)	Ki [3]	Ki [4]	Ki (Dopamine 1 (D1))	scMET (30) N/F, animals active over tested ([5]; 0.5 h)	scMET (30) N/F, animals active over tested ([5]; 4.0 h)	scMET (100) N/F, animals active over tested ([5]; 0.5 h)	scMET (100) N/F, animals active over tested ([5]; 4.0 h)	TOX comments (mice; 100 mg/kg, 0.5 h)	TOX comments (mice; 300 mg/kg, 0.5 h)	TOX (30) N/F, animals toxic over tested (mice; 0.5 h)	TOX (30) N/F, animals toxic over tested (mice; 4.0 h)	TOX (100) N/F, animals toxic over tested (mice; 100 mg/kg, 0.5 h)	TOX (100) N/F, animals toxic over tested (mice; 100 mg/kg, 4.0 h)	further results
NC1(c2ccccc2)CC2CCC1C2 (stereo not drawn) [Compound 4a, 2-phenylbicyclo[2.2.1]heptan-2-amine]	> 10 µM	2.2 µM	0/1 0/1	0/1 0/1	1/1	> 10 µM	0.995 µM	> 10 µM	> 10 µM	> 10 µM	0/1 0/1	0/1 0/1	0/1 0/1	0/1 0/1	Severe Tremors, Death following clonic seizure	Death	0/4	0/2	8/8	0/2	% inhibition of 1 nM [3H] (+)-MK-801 [1]: greater than 90%; IC50 [1]: 13.3 ± 0.63 µM; Ki [1]: 8.45 µM; TOX (300) N/F, animals toxic over tested (mice; 300 mg/kg, 0.5 h): 4/4 /; Ki [6]: > 10 µM; Ki (Serotonin 2A (5-HT2A)): > 10 µM; Ki [7]: > 10 µM
NC1(c2ccc(F)cc2)CC2CCC1C2 (stereo not drawn) [Compound 4b, 2-(4-fluorophenyl)bicyclo[2.2.1]heptan-2-amine]	> 10 µM	> 10 µM	0/1 0/1	0/1 0/1	0/3	> 10 µM	> 10 µM	> 10 µM	> 10 µM	> 10 µM	0/1 0/1	0/1 0/1	0/1 0/1	0/1 0/1	Severe Tremors, Clonic seizures	Death following clonic seizure	0/4	0/2	8/8	0/4	MES (100) N/F, animals active over tested (MES-induced seizures; 0.5 h): 3/3; TOX (300) N/F, animals toxic over tested (mice; 300 mg/kg, 0.5 h): 4/4 /; Ki [6]: > 10 µM; Ki (Serotonin 2A (5-HT2A)): > 10 µM; Ki [7]: > 10 µM
c1ccc(C2(NCCN3CCCCC3)CC3CCC2C3)cc1 (stereo not drawn) [Compound 5a, 2-Phenyl-N-(2-(piperidin-1-yl)ethyl)bicyclo[2.2.1]heptan-2-amine]	> 10 µM	> 10 µM	0/1 0/1	0/1 0/1	1/3	0.876 µM	> 10 µM	> 10 µM	> 10 µM	> 10 µM	0/1 0/1	0/1 0/1	0/1 0/1	0/1 0/1	Clonic seizures	Death	0/4	0/2	8/8	0/4	MES protection (in words) (MES-induced seizures; 100 mg/kg): MES neuroprotection activity; MES (100) N/F, animals active over tested (MES-induced seizures; 0.5 h): 3/3; MES neuroprotective activity (in words) (MES-induced seizures; mouse, in vivo): greatest degree of protection from MES induced neural damage and death; affinity for NMDA (in words) [1]: highest affinity for NMDA; % inhibition of 1 nM [3H] (+)-MK-801 [1]: greater than 90%; IC50 [1]: 7.86 ± 1.64 µM; Ki [1]: 5.28 µM; toxicity profile (in words) (mice; mouse, in vivo): acceptable toxicity profile; TOX (300) N/F, animals toxic over tested (mice; 300 mg/kg, 0.5 h): 4/4 /; Ki [6]: > 10 µM; Ki (Serotonin 2A (5-HT2A)): 2.64 µM; Ki [7]: > 10 µM

From publication PMC3115441 (Chemical biology & drug design, 2011)
